# From ChEMBL document CHEMBL1138784, “Rational design, synthesis, and biological evaluation of bis(pyrimido[5,6,1-de]acridines) and bis(pyrazolo[3,4,5-kl]acridine-5-carboxamides) as new anticancer agents” (J Med Chem, 2004)
# What was measured:
# [1] = Cytotoxicity against human H460M cancer cell line was determined after 144 hr; format: functional, cell-based; conditions: Cancer cell lines
# Summary of the method: (§1)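 MTT colorimetric assay. Cells seeded by growth characteristics and preincubated 24 h, then exposed to drug for 1 h or 144 h at 37 °C, 5% CO2. H460M, MKN45 and PC-3 were grown in RPMI 1640 with 10% FCS. HCT116 was grown in D-MEM with 10% FBS and 2 mM glutamine.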
# MKN-45 = experiment: Cytotoxicity against human MKN45 cancer cell line was determined after 144 hr; format: functional, cell-based; conditions: MKN-45, 144 h; summary of the method: as §1
# LoVo [2] = experiment: Ratio of IC50 against sensitive LoVo cell line and that of doxorubicin resistance LoVo cell line was determined after 1 hr exposure; format: functional, Homo sapiens
# LoVo [3] = experiment: Cytotoxicity against doxorubicin resistant LoVo cell line was determined against 144 hrs; format: functional, cell-based; conditions: Homo sapiens
# Summary of the method: (§2)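 MTT assay on doxorubicin-sensitive LoVo and resistant LoVo/Dx cells, 24 h preincubation, then 1 h or 144 h drug exposure at 37 °C, 5% CO2. IC50 in nM. Resistance index is IC50 on LoVo/Dx divided by IC50 on LoVo.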
# Nucleic Acid = experiment: Binding site preference is determined as the ratio of Poly (dA-dT)2 to Poly (dG-dC)2; format: nucleic-acid assay
# Summary of the method: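 Ethidium displacement fluorometry at pH 7.0 (10 mM Na2HPO4, 10 mM NaH2PO4, 1 mM EDTA) with 1.26 μM ethidium bromide and 1 μM [poly(dA-dT)]2 or [poly(dG-dC)]2, 20 °C. Ex 546 nm, em 595 nm, drug added serially from a DMSO stock. Preference taken from the [AT]/[GC] ratio of C50 values, counted significant only below 0.7 or above 1.3.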
# SNB-19 [4] = experiment: Percent growth of CNS SNB-19 cell line was determined at 10e-5 M concentration after 48 hr of exposing; format: functional, Homo sapiens
# Summary of the method: (§3)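 NCI sulforhodamine B screen. Cells seeded by growth rate, 24 h drug-free, then 48 h exposure to 10^-8, 10^-6 or 10^-5 M. Protein-stain optical density expressed as percent growth relative to untreated control (100%); negative values indicate cell kill.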
# HCT-116 = experiment: Cytotoxicity against human HCT116 cancer cell line was determined after 144 hr; format: functional, cell-based; conditions: HCT-116, 144 h; summary of the method: as §1
# DU-145 [5] = experiment: Percent growth of prostate DU-145 cell line was determined at 10e-6 M concentration after 48 hr of exposing; format: functional, Homo sapiens
# DU-145 [6] = experiment: Percent growth of prostate DU-145 cell line was determined at 10e-8 M concentration after 48 h of exposing; format: functional, Homo sapiens
# [7] = Percent growth of melanoma LOX IMV1 cell line was determined at 10e-5 M concentration after 48 hr of exposing; format: functional, Homo sapiens; summary of the method: as §3
# [8] = Percent growth of melanoma LOX IMV1 cell line was determined at 10e-6 M concentration after 48 hr of exposing; format: functional, Homo sapiens; summary of the method: as §3
# [9] = Percent growth of melanoma LOX IMV1 cell line was determined at 10e-8 M concentration after 48 hr of exposing; format: functional, Homo sapiens; summary of the method: as §3
# PC-3 = experiment: Cytotoxicity against human PC3 cancer cell line was determined after 144 hr; format: functional, cell-based; conditions: PC-3, 144 h; summary of the method: as §1
# [10] = Cytotoxicity against doxorubicin resistant LoVo cell line was determined against 1 hour; format: cell-based; conditions: Homo sapiens; summary of the method: as §2
# LoVo [11] = experiment: Cytotoxicity against human LoVo cancer cell line was determined after 144 hr; format: functional, cell-based; summary of the method: as §2
# SNB-19 [12] = experiment: Percent growth of CNS SNB-19 cell line was determined at 10e-6 M concentration after 48 hr of exposing; format: functional, Homo sapiens; summary of the method: as §3
# SNB-19 [13] = experiment: Percent growth of CNS SNB-19 cell line was determined at 10e-8 M concentration after 48 hr of exposing; format: functional, Homo sapiens; summary of the method: as §3
# 786-0 [14] = experiment: Percent growth of renal 786-O cell line was determined at 10e-5 M concentration after 48 hr of exposing; format: functional, Homo sapiens; summary of the method: as §3
# 786-0 [15] = experiment: Percent growth of renal 786-O cell line was determined at 10e-6 M concentration after 48 h of exposing; format: functional, Homo sapiens; summary of the method: as §3
# 786-0 [16] = experiment: Percent growth of renal 786-O cell line was determined at 10e-8 M concentration after 48 h of exposing; format: functional, Homo sapiens; summary of the method: as §3
# MCF7 [17] = experiment: Percent growth of breast MCF-7 cell line was determined at 10e-6 M concentration after 48 h of exposing; format: functional, Homo sapiens
# MCF7 [18] = experiment: Percent growth of breast MCF-7 cell line was determined at 10e-8 M concentration after 48 hr of exposing; format: functional, Homo sapiens
# SW-620 [19] = experiment: Percent growth of colon SW-620 cell line was determined at 10e-5 M concentration after 48 hr of exposing; format: functional, Homo sapiens; summary of the method: as §3
# SW-620 [20] = experiment: Percent growth of colon SW-620 cell line was determined at 10e-6 M concentration after 48 hr of exposing; format: functional, Homo sapiens; summary of the method: as §3
# SW-620 [21] = experiment: Percent growth of colon SW-620 cell line was determined at 10e-8 M concentration after 48 hr of exposing; format: functional, Homo sapiens; summary of the method: as §3
# NCI-H460 [22] = experiment: Percent growth of lung NCI-H460 cell line was determined at 10e-5 M concentration after 48 hr of exposing; format: functional, Homo sapiens; summary of the method: as §3
# NCI-H460 [23] = experiment: Percent growth of lung NCI-H460 cell line was determined at 10e-6 M concentration after 48 hr of exposing; format: functional, Homo sapiens; summary of the method: as §3
# NCI-H460 [24] = experiment: Percent growth of lung NCI-H460 cell line was determined at 10e-8 M concentration after 48 hr of exposing; format: functional, Homo sapiens; summary of the method: as §3
# MOLT-4 [25] = experiment: Percent growth of leukemia MOLT-4 cell line was determined at 10e-5 M concentration after 48 hr of exposing; format: functional, Homo sapiens; summary of the method: as §3
# MOLT-4 [26] = experiment: Percent growth of leukemia MOLT-4 cell line was determined at 10e-6 M concentration after 48 h of exposing; format: functional, Homo sapiens; summary of the method: as §3
# MOLT-4 [27] = experiment: Percent growth of leukemia MOLT-4 cell line was determined at 10e-8 M concentration after 48 hr of exposing; format: functional, Homo sapiens; summary of the method: as §3
# OVCAR-4 [28] = experiment: Percent growth of ovarian OVCAR-4 cell line was determined at 10e-5 M concentration after 48 hr of exposing; format: functional, Homo sapiens; summary of the method: as §3
# OVCAR-4 [29] = experiment: Percent growth of ovarian OVCAR-4 cell line was determined at 10e-6 M concentration after 48 hr of exposing; format: functional, Homo sapiens; summary of the method: as §3
# OVCAR-4 [30] = experiment: Percent growth of ovarian OVCAR-4 cell line was determined at 10e-8 M concentration after 48 hr of exposing; format: functional, Homo sapiens; summary of the method: as §3
# DU-145 [31] = experiment: Percent growth of prostate DU-145 cell line was determined at 10e-5 M concentration after 48 hr of exposing; format: functional, Homo sapiens
# [32] = Cytotoxicity against human LoVo cancer cell line was determined after 1 hr; format: cell-based; summary of the method: as §2
# [33] = Cytotoxicity against human H460M cancer cell line was determined after 1 hr; format: cell-based; conditions: Cancer cell lines; summary of the method: as §1
# [34] = Cytotoxicity against human MKN45 cancer cell line was determined after 1 hr; format: cell-based; conditions: Cancer cell lines; summary of the method: as §1
# [35] = Cytotoxicity against human HCT116 cancer cell line was determined after 1 hr; format: cell-based; conditions: HCT-116, 1 h; summary of the method: as §1
# HT-29 = experiment: Cytotoxicity is determined as the concentration required to inhibit the growth of human colon adenocarcinoma (HT-29) cell line; format: functional, cell-based
# MCF7 [36] = experiment: Percent growth of breast MCF-7 cell line was determined at 10e-5 M concentration after 48 hr of exposing; format: functional, Homo sapiens
# [37] = Cytotoxicity against human PC3 cancer cell line was determined after 1 hr; format: cell-based; conditions: Cancer cell lines; summary of the method: as §1
smiles,measurement,setting,value
COc1ccc2c(c1)c(=O)c1c(NCCCN(C)CCCNc3ccc4c(=O)n(CCN(C)C)c(=O)n5c6ccc(OC)cc6c(=O)c3c45)ccc3c(=O)n(CCN(C)C)c(=O)n2c31,IC50,[1],< 1 pM
same,IC50,MKN-45,2.8 pM
same,Resistance index,LoVo [2],4.2
same,IC50,LoVo [3],7.6 nM
same,Binding site preference,Nucleic Acid,2.1
same,Growth,SNB-19 [4],-48%
same,IC50,HCT-116,0.66 nM
same,Growth,DU-145 [5],3%
same,Growth,DU-145 [6],40%
same,Growth,[7],-91%
same,Growth,[8],-34%
same,Growth,[9],26%
same,IC50,PC-3,1.2 nM
same,IC50,[10],76 nM
same,IC50,LoVo [11],0.95 nM
same,Growth,SNB-19 [12],14%
same,Growth,SNB-19 [13],38%
same,Growth,786-0 [14],-79%
same,Growth,786-0 [15],10%
same,Growth,786-0 [16],37%
same,Growth,MCF7 [17],-3%
same,Growth,MCF7 [18],39%
same,Growth,SW-620 [19],-49%
same,Growth,SW-620 [20],-2%
same,Growth,SW-620 [21],30%
same,Growth,NCI-H460 [22],-87%
same,Growth,NCI-H460 [23],-20%
same,Growth,NCI-H460 [24],14%
same,Growth,MOLT-4 [25],-62%
same,Growth,MOLT-4 [26],-33%
same,Growth,MOLT-4 [27],6%
same,Growth,OVCAR-4 [28],-72%
same,Growth,OVCAR-4 [29],-37%
same,Growth,OVCAR-4 [30],0%
same,Growth,DU-145 [31],-66%
same,IC50,[32],18 nM
same,IC50,[33],0.06 nM
same,IC50,[34],0.05 nM
same,IC50,[35],0.85 nM
same,IC50,HT-29,< 0.1 nM
same,Growth,MCF7 [36],-63%
same,IC50,[37],4.7 nM
